Measured values reported in ChEMBL document CHEMBL1123645, “Phenylephrine derivatives as leukotriene D4 antagonists” (J Med Chem, 1987).
Values belong to the molecule of their own block, whether it stands above or below them. Calls of active or inactive are those of the source. The rule behind the calls is not given here.

Legend:
[1] = target: Cysteinyl leukotriene receptor (Homo sapiens) (UniProt Q9Y271+Q9NS75); assay: Inhibition of Ovalbumin (OA) induced bronchospasm in the guinea pig when administered intraduodenally (50 mg/kg); format: functional, organism-based; conditions: Cavia porcellus; target entry is the homologue from another species
Chain of Cysteinyl leukotriene receptor (Homo sapiens) (Q9NS75 whole entry, looked up): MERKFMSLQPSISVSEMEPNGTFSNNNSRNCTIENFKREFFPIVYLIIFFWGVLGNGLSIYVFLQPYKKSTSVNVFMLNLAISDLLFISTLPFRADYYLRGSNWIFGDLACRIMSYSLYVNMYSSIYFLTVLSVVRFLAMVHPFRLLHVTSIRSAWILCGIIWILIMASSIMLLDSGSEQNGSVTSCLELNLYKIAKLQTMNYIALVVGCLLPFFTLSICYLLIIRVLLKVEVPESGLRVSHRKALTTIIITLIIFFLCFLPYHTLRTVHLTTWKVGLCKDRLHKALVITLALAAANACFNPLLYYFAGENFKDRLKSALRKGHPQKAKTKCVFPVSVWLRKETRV
Chain of Cysteinyl leukotriene receptor (Homo sapiens) (Q9Y271 whole entry, looked up): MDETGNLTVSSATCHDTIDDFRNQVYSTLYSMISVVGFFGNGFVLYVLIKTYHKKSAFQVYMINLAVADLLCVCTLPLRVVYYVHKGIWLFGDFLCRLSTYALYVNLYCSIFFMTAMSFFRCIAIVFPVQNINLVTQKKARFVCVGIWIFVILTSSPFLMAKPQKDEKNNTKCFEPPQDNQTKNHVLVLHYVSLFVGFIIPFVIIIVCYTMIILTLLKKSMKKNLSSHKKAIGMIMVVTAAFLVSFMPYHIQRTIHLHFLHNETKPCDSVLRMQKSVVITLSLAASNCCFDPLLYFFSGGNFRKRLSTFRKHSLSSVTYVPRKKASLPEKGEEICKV
Procedure, shortened: (§1)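 Guinea pig bronchoconstriction induced by LTD4 or by ovalbumin. Antagonist was given intraduodenally 10 min before the agonist. […] Single-dose lines give percent inhibition at the stated id dose.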

Cavia porcellus [2] = assay: Antagonist activity was determined by the ability to inhibit of ovalbumin induced bronchospasm when administered per orally; format: functional; conditions: po
Procedure, shortened: (§2)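 Guinea pig bronchoconstriction induced by LTD4 or by ovalbumin. Antagonist was dosed orally to awake animals 120 min before the agonist, which is 95 min before anesthetic. […] Single-dose lines give percent inhibition at the stated oral dose.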

Cavia porcellus [3] = assay: Inhibition of Ovalbumin (OA) induced bronchospasm in the guinea pig when administered perorally (50 mg/kg); format: functional; procedure, shortened: as §2
Cavia porcellus [4] = assay: Antagonist activity was determined by the ability to inhibit of ovalbumin induced bronchospasm when administered intraduodenally; format: functional; conditions: intraduodenal; procedure, shortened: as §1
Cavia porcellus [5] = assay: Relative inhibitory potency against LTD4 (leukotriene D4) induced bronchospasm when administered intraduodenally; format: functional
Cavia porcellus [6] = assay: Relative inhibitory potency against LTD4 (leukotriene D4) induced bronchospasm when administered per orally; format: functional
Cavia porcellus [7] = assay: Relative inhibitory potency against ovalbumin induced bronchospasm when administered intraduodenally; format: functional
Cavia porcellus [8] = assay: Relative inhibitory potency against ovalbumin induced bronchospasm when administered per orally; format: functional
Cavia porcellus [9] = assay: Antagonist activity was determined by the ability to inhibit of LTD4 (leukotriene D4) induced bronchospasm when administered intraduodenally; format: functional; conditions: intraduodenal; procedure, shortened: as §1
Cavia porcellus [10] = assay: Antagonist activity was determined by the ability to inhibit of LTD4 (leukotriene D4) induced bronchospasm when administered per orally; format: functional; conditions: po; procedure, shortened: as §2
Cavia porcellus [11] = species: Cavia porcellus; assay: Antagonist activity towards LTD4-induced contraction of isolated guinea pig; format: functional
Procedure, shortened: (§3)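 Guinea pig tracheal spirals stretched to near-optimal length and equilibrated 1.5 h, washed every 15 min. Indomethacin (5 μM) was present in all tissues. Cumulative LTD4 dose-response curves were recorded isometrically via force transducers. Paired proximal/distal strips from one animal got solvent control or drug. Values are negative log, mean ± SEM, and were compared by Student's t test.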

Cavia porcellus [12] = species: Cavia porcellus; assay: relative potency antagonist on LTD4-induced contraction of isolated guinea pig trachea; format: functional; procedure, shortened: as §3
Cavia porcellus [13] = assay: Inhibition of LTD4 (leukotriene) induced bronchospasm in the guinea pig when administered intraduodenally (50 mg/kg)
Cavia porcellus [14] = assay: Inhibition of Ovalbumin (OA) induced bronchospasm in the guinea pig when administered perorally (50 mg/kg); NA means not active,<10%inhibition; format: functional, organism-based; procedure, shortened: as §2
Cavia porcellus [15] = assay: Inhibition of LTD4 (leukotriene) induced bronchospasm in the guinea pig when administered perorally (50 mg/kg)
Cavia porcellus [16] = assay: Inhibition of LTD4 (leukotriene) induced bronchospasm in the guinea pig when administered intraduodenally at 25 mg/kg
Cavia porcellus [17] = assay: Inhibition of LTD4 (leukotriene) induced bronchospasm in the guinea pig when administered perorally (50 mg/kg); remark: listed apart in the source
Cavia porcellus [18] = assay: Inhibition of Ovalbumin (OA) induced bronchospasm in the guinea pig when administered intraduodenally at 25 mg/kg; NA means not active; format: functional, organism-based; design: dose 25 mg/kg; procedure, shortened: as §1
Cavia porcellus [19] = assay: Inhibition of LTD4 (leukotriene) induced bronchospasm in the guinea pig when administered perorally (25 mg/kg), A minus(-)number indicates potentiation.; NA means not active; format: functional, organism-based; procedure, shortened: as §2
Cavia porcellus [20] = assay: Inhibition of LTD4 (leukotriene) induced bronchospasm in the guinea pig when administered perorally at 25 mg/kg; NA means not active; format: functional, organism-based; design: dose 25 mg/kg; procedure, shortened: as §2
Cavia porcellus [21] = assay: Inhibition of Ovalbumin (OA) induced bronchospasm in the guinea pig when administered intraduodenally at 25 mg/kg; format: functional; conditions: route intraduodenal; procedure, shortened: as §1
Cavia porcellus [22] = assay: Inhibition of Ovalbumin (OA) induced bronchospasm in the guinea pig when administered intraduodenally (50 mg/kg); NA means not active; format: functional, organism-based; procedure, shortened: as §1

inhibition [1]: 75%
SMILES: CCN(CC)C(=O)N(C)C[C@H](O)c1cccc(OCc2ccc3ccccc3n2)c1
ED50 (Cavia porcellus [2]): 55 mg/kg
Inhibition (Cavia porcellus [3]): 25%
ED50 (Cavia porcellus [4]): 20 mg/kg
Potency (Cavia porcellus [5]): 1.5
Potency (Cavia porcellus [6]): 1.8
Potency (Cavia porcellus [7]): 1.1
Potency (Cavia porcellus [8]): 1.4
ED50 (Cavia porcellus [9]): 9 mg/kg
ED50 (Cavia porcellus [10]): 56 mg/kg
pkB (Cavia porcellus [11]): 5.22
Potency (Cavia porcellus [12]): 23

inhibition [1]: 36%
inhibition (Cavia porcellus [13]): 59%
SMILES: CCN(CC)C(=O)N(C)C[C@H](O)c1cccc(OCc2nc3ccccc3s2)c1
Inhibition (Cavia porcellus [3]): 41%

inhibition [1]: 20%
inhibition (Cavia porcellus [13]): 71%
SMILES: CCOC(=O)N(C)C[C@H](O)c1cccc(OCc2ccc3ccccc3n2)c1

inhibition [1]: 84%
inhibition (Cavia porcellus [15]): 38%
inhibition (Cavia porcellus [13]): 77%
SMILES: CCN(CC)C(=O)N(C)C[C@H](O)c1cccc(OCc2nc3ccccc3n2C)c1
inhibition (Cavia porcellus [14]): inactive

inhibition (Cavia porcellus [16]): 20%
SMILES: O=C(NCC(O)c1cccc(OCc2ccc3ccccc3n2)c1)c1ccccn1 (stereo not drawn)

inhibition (Cavia porcellus [15]): 15%
inhibition (Cavia porcellus [17]): 15%
inhibition (Cavia porcellus [13]): 93%
SMILES: CN(C)C(=O)N(C)C[C@H](O)c1cccc(OCc2ccc3ccccc3n2)c1

inhibition [1]: 23%
inhibition (Cavia porcellus [13]): 71%
SMILES: COC(=O)C1CCCN1C(=O)N(C)C[C@H](O)c1cccc(OCc2ccc3ccccc3n2)c1 (stereo partly drawn)

inhibition (Cavia porcellus [13]): 80%
SMILES: CCC1=NCC(c2cccc(OCc3ccc4ccccc4n3)c2)O1 (stereo not drawn)
inhibition (Cavia porcellus [18]): inactive

inhibition (Cavia porcellus [16]): 25%
SMILES: CCOC(=O)CC(=O)NCC(O)c1cccc(OCc2ccc3ccccc3n2)c1 (stereo not drawn)

inhibition (Cavia porcellus [16]): 36%
SMILES: CCOC(=O)NCC(O)c1cccc(OCc2ccc3ccccc3n2)c1 (stereo not drawn)

inhibition (Cavia porcellus [13]): 82%
SMILES: CCNC(=O)N(C)CC(O)c1cccc(OCc2ccc3ccccc3n2)c1 (stereo not drawn)
Inhibition (Cavia porcellus [3]): 46%
inhibition (Cavia porcellus [19]): inactive

inhibition (Cavia porcellus [13]): 21%
SMILES: CN(C[C@H](O)c1cccc(OCc2ccc3ccccc3n2)c1)C(=O)N(c1ccccc1)c1ccccc1

inhibition (Cavia porcellus [13]): 34%
SMILES: CCN(CC)C(=O)N(CC)C[C@H](O)c1cccc(OCc2ccc3ccccc3n2)c1

inhibition (Cavia porcellus [17]): inactive
inhibition (Cavia porcellus [16]): 86%
SMILES: c1cncc(C2=NCC(c3cccc(OCc4ccc5ccccc5n4)c3)O2)c1 (stereo not drawn)
inhibition (Cavia porcellus [20]): inactive

SMILES: NCC(O)c1cccc(OCc2ccc3ccccc3n2)c1 (stereo not drawn)
inhibition (Cavia porcellus [13]): 23%

inhibition (Cavia porcellus [13]): 65%
SMILES: CN1CC(c2cccc(OCc3nc4ccccc4n3C)c2)OC1=O (stereo not drawn)
inhibition in vivo at 25 mg/kg (Cavia porcellus [21]): 68%

inhibition (Cavia porcellus [15]): 33%
inhibition (Cavia porcellus [13]): 56%
SMILES: CN(C)S(=O)(=O)N(C)C[C@H](O)c1cccc(OCc2ccc3ccccc3n2)c1
inhibition (Cavia porcellus [22]): inactive

inhibition [1]: 50%
inhibition (Cavia porcellus [13]): 31%
SMILES: O=C1OC(c2cccc(OCc3ccc4ccccc4n3)c2)CN1Cc1ccc2ccccc2n1 (stereo not drawn)

inhibition (Cavia porcellus [13]): 31%
SMILES: CN(C[C@H](O)c1cccc(OCc2ccc3ccccc3n2)c1)C(=O)c1ccncc1
